Data as given in ChEMBL document CHEMBL4665779, “Novel 2-Substituted 3-Hydroxy-1,6-dimethylpyridin-4(1H)-ones as Dual-Acting Biofilm Inhibitors of Pseudomonas aeruginosa” (J Med Chem, 2020).
The source made the active and inactive calls. The calls are words filed in the database; no cut-off is given here.

Experiments:
[1] = Growth inhibition of Pseudomonas aeruginosa PAO1 at 512 uM by CLSI-based broth microdilution method
How it was run: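 Broth microdilution following CLSI standards: two-fold serial dilutions were made in Mueller-Hinton broth and inoculated with P. aeruginosa to a final OD600 of 0.05. The top final concentration is printed as […].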

[2] = system: Pseudomonas aeruginosa; assay: Antibiofilm activity against Pseudomonas aeruginosa PAO1 assessed as inhibition of biofilm formation after 18 hrs by crystal violet staining based assay; assay type: functional, organism-based; details: PAO1, 18 h
[3] = system: Pseudomonas aeruginosa PAO1; assay: Induction of iron chelation in Pseudomonas aeruginosa PAO1 assessed as increase in iron deficiency by measuring change in total ferric ion concentration at 20 uM by inductively coupled plasma mass spectrometry (reference value: 1.91 +/- 0.8 uM)
[4] = Metal chelating activity assessed as negative logarithm of total free ferric ion concentration in a solution at 60 uM measured after 48 hrs in presence of CP645 probe and Fe-NTA by fluorescence spectrophotometry analysis
[5] = system: Vero; assay: Cytotoxicity against African green monkey Vero cells assessed as reduction in cell viability at 1.25 to 100 uM after 16 hrs by MTT assay; assay type: cell-based; details: chlorocebus sabaeus, dose 1.25-100 µM
How it was run: (§1)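 MTT assay on Vero or LO2 cells seeded at 5000–15000 cells/well for 16 h, then washed with PBS. Compound (0–100 μM) added in DMEM for 16 h at 37 °C, 5% CO2. MTT added for 3 h, formazan dissolved in DMSO with shaking, OD570 read. Triplicate, mean ± SD.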

[6] = system: Pseudomonas aeruginosa PAO1; assay: Induction of iron chelation in Pseudomonas aeruginosa PAO1 assessed as increase in intracellular pyochelin level at 1.25 to 20 uM in presence of 10 uM FeCl3 by fluorescence microplate reader assay; assay type: cell-based; details: dose microM 1.25-20
[7] = system: L02; assay: Cytotoxicity against human L02 cells assessed as reduction in cell viability at 1.25 to 100 uM after 16 hrs by MTT assay; assay type: cell-based; details: l02, 16 h, dose 1.25-100 µM; how it was run: as §1
[8] = system: Pseudomonas aeruginosa PAO1; assay: Induction of iron chelation in Pseudomonas aeruginosa PAO1 assessed as increase in intracellular pyoverdin level at 1.25 to 20 uM in presence of 10 uM FeCl3 by fluorescence microplate reader assay; assay type: cell-based; details: dose microM 1.25-20

Structure (SMILES) | growth inhibition (GI) [1] | IC50 [2] | further results
Cc1cc(=O)c(O)c(CNC(C)C)n1C | Non-Toxic | 24.5 µM | 
Cc1cc(=O)c(O)c(CNC(=O)Cc2ccc(Cl)cc2)n1C | Non-Toxic | > 100 µM | 
Cc1cc(=O)c(O)c(CNS(=O)(=O)c2cccc3c2NCCC3)n1C | Non-Toxic | 35.3 µM | 
Cc1cc(=O)c(O)c(CNC(=O)CC2CCCCC2)n1C | Non-Toxic | 46.8 µM | 
COc1ccc(C(=O)NCc2c(O)c(=O)cc(C)n2C)cc1 | Non-Toxic | 38.4 µM | 
COc1cccc(NCc2c(O)c(=O)cc(C)n2C)c1 | Non-Toxic | > 100 µM | 
COc1ccc(CCCC(=O)NCc2c(O)c(=O)cc(C)n2C)cc1 | Non-Toxic | > 100 µM | 
Cc1cc(=O)c(O)c(CNC(=O)c2ccc(F)cc2)n1C | Non-Toxic | > 100 µM | 
Cc1ccc(S(=O)(=O)NCc2c(O)c(=O)cc(C)n2C)cc1 | Non-Toxic | 59.3 µM | 
COc1ccccc1C(=O)NCc1c(O)c(=O)cc(C)n1C | Non-Toxic | 69.7 µM | 
COc1ccc(CC(=O)NCc2c(O)c(=O)cc(C)n2C)cc1 | Non-Toxic | 65.5 µM | 
Cc1cc(=O)c(O)c(CNC(=O)C2CCCC2)n1C | Non-Toxic | 65.1 µM | 
Cc1c(O)c(=O)ccn1C [DEFERIPRONE] |  | > 100 µM | Activity [3]: 1.23 µM; log(activity) [4]: -20.8; Activity [5]: Non-Toxic; Activity [6]: Active; Activity [7]: Non-Toxic; Activity [8]: inactive
Cc1cc(=O)c(O)c(CNCCCN2CCN(C)CC2)n1C | Non-Toxic | 16.9 µM | 
CCCCCC(=O)NCc1c(O)c(=O)cc(C)n1C | Non-Toxic | 57.9 µM | 
CCCCC(=O)NCc1c(O)c(=O)cc(C)n1C | Non-Toxic | 56.9 µM | 
Cc1cc(=O)c(O)c(CNC(=O)C2CCC2)n1C | Non-Toxic | 64.1 µM | 
Cc1cc(=O)c(O)c(CNC(=O)c2ccccc2)n1C | Non-Toxic | 41.7 µM | 
COc1ccc(S(=O)(=O)NCc2c(O)c(=O)cc(C)n2C)cc1 | Non-Toxic | > 100 µM | 
Cc1cc(=O)c(O)c(CNC(=O)c2ccnc(C(F)(F)F)c2)n1C | Non-Toxic | > 100 µM | 
Cc1cc(=O)c(O)c(CNS(=O)(=O)c2ccc(-c3ccccc3)cc2)n1C | Non-Toxic | > 100 µM | 

Structure (SMILES) | growth inhibition (GI) [1] | IC50 [2] | further results
CCCCNCc1c(O)c(=O)cc(C)n1C | Non-Toxic | 52.5 µM | 
CCCCCNCc1c(O)c(=O)cc(C)n1C | Non-Toxic | > 100 µM | 
Cc1cc(=O)c(O)c(CNC(=O)c2ccc(C(F)(F)F)cc2)n1C | Non-Toxic | 61.1 µM | 
Cc1cc(=O)c(O)c(CNC(=O)c2ccncc2)n1C | Non-Toxic | > 100 µM | 
Cc1cc(=O)c(O)c(CNC2CCN(C)CC2)n1C | Non-Toxic | 35 µM | 
Cc1cc(=O)c(O)c(CNC2CCCC2)n1C | Non-Toxic | 14.9 µM | 
Cc1cc(=O)c(O)c(CNC(=O)C2CC2)n1C | Non-Toxic | > 100 µM | 
Cc1cc(=O)c(O)c(CNC(=O)c2cccc3ccccc23)n1C | Non-Toxic | 75.6 µM | 
Cc1cc(=O)c(O)c(CNC(=O)Cc2ccc(F)cc2)n1C | Non-Toxic | 55 µM | 
CCCCCCCC(=O)NCc1c(O)c(=O)cc(C)n1C | Non-Toxic | > 100 µM | 
COc1ccc(CCC(=O)NCc2c(O)c(=O)cc(C)n2C)cc1 | Non-Toxic | 59.1 µM | 
CCCC(=O)NCc1c(O)c(=O)cc(C)n1C | Non-Toxic | 45.1 µM | 
Cc1cc(=O)c(O)c(CNC(=O)C2CCCO2)n1C (centres undefined) | Non-Toxic | 26.5 µM | 
Cc1cc(=O)c(O)c(CNS(=O)(=O)c2ccc(C(C)(C)C)cc2)n1C | Non-Toxic | 51.6 µM | 
Cc1cc(=O)c(O)c(CNS(=O)(=O)c2ccc(F)cc2)n1C | Non-Toxic | > 100 µM | 
Cc1cc(=O)c(O)c(CNC(=O)Cc2ccccc2)n1C | Non-Toxic | 28.1 µM | 
Cc1cc(=O)c(O)c(CNCC2CN(Cc3ccc(F)cc3)CCO2)n1C (centres undefined) | Non-Toxic | > 100 µM | 
COc1cccc(C(=O)NCc2c(O)c(=O)cc(C)n2C)c1 | Non-Toxic | > 100 µM | 
Cc1cc(=O)c(O)c(CNS(=O)(=O)c2ccccc2)n1C | Non-Toxic | > 100 µM | 
CCCCCCCCCC(=O)CC(=O)NCc1c(O)c(=O)cc(C)n1C | Non-Toxic | > 100 µM | 
Cc1cc(=O)c(O)c(CNC(=O)C2CCCCC2)n1C | Non-Toxic | 63.4 µM | 
